From publication PMC2887662 (Journal of medicinal chemistry, 2010)
“Also recorded” adds a separate entry of the source.

What was measured:
[1] = test system: panel of six different human tumor cell lines; experiment: Antiproliferative activity, panel of six cell lines; assay type: cell-based; conditions: for antiproliferative activity (in words): six human tumor cell lines; for IC50: Homo sapiens, read-out: IC50 values, range against the cell lines
Method in brief: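 Cells in RPMI-1640 (Jurkat, HL-60, K562) or DMEM (MCF7, A549, HeLa) with 10% FBS and penicillin/streptomycin. 8 × 10^3 cells/well were preincubated 18 h, then exposed to a range of test compound concentrations in complete medium for 72 h at 37 °C, 5% CO2. Viability was read by MTT.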

HeLa cells = experiment: Flow cytometric cell cycle analysis, HeLa; assay type: cell-based, human; conditions: for G2/M cell population: 30 nM, 48 h, control 12%; for cell cycle effect in HeLa: 7 to 250 nM, 24 h
Jurkat cells [2] = experiment: Flow cytometric cell cycle analysis, Jurkat; assay type: cell-based, human
Jurkat cells [3] = experiment: Annexin-V/PI apoptosis assay; assay type: cell-based, human; conditions: 50 nM, 24-72 h
Method in brief: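 After treatment for different times, Jurkat cells are co-stained with annexin-V-FITC (per the kit instructions) and PI. They are analysed by flow cytometry with excitation at 488 nm and emission filters at 525 nm (FITC, green) and 585 nm (PI, red). Externalised phosphatidylserine is scored as annexin-V positive cells.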

Jurkat cells [4] = experiment: Mitochondrial membrane potential; assay type: cell-based, human; conditions: 50 nM
Method in brief: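 Mitochondrial potential is probed with the lipophilic cation JC-1. After different treatment times, cells are pelleted and resuspended in HBSS containing 1 µM JC-1, held for 10 min at 37 °C, then spun and resuspended in HBSS. Polarised mitochondria form aggregates with shifted emission. On depolarisation, JC-1 monomers emit at 530 nm.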

Jurkat cells [5] = experiment: Mitochondrial ROS production; assay type: cell-based, human; conditions: up to 72 h, HE and H2DCFDA
Method in brief: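 After different treatment times, cells are pelleted and resuspended in HBSS containing hydroethidine (2.5 µM) or H2DCFDA (0.1 µM). They are incubated for 30 min at 37 °C, spun and resuspended in HBSS. Fluorescence is recorded directly by flow cytometry, with excitation at 488 nm and emission at 585 nm (ethidium, from superoxide) or 530 nm (DCF, from peroxides).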

[6] = test system: caspase-3 in Jurkat cells; experiment: Caspase-3 activation by flow cytometry; assay type: cell-based, human; conditions: 50 nM, 24, 48, 72 h
Method in brief: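 After different incubation times with test compound, cells are pelleted and fixed in Cytofix buffer for 20 min, then washed with Perm/Wash. They are stained for 30 min with a FITC-conjugated antibody against the human active caspase-3 fragment, washed and analysed by flow cytometry. Results are given as percentage of caspase-3 active fragment positive cells.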

[7] = test system: PARP and Bcl-2 in Jurkat cells; experiment: Western blot for PARP cleavage and Bcl-2 expression; assay type: cell-based, human; conditions: 50 nM; for PARP cleavage: 24 h
Method in brief: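 Jurkat cells were treated with test compound for varying times, washed in cold PBS and lysed on ice for 30 min. Lysates were spun at 15000g, 4 °C, 10 min, and protein was measured by BCA. 20 µg protein per lane was run on 7.5–15% SDS–PAGE and blotted to PVDF. Blots were probed with rabbit anti-Bcl-2 or anti-PARP (1:1000, 2 h, RT), then HRP secondary, and developed by ECL. Blots were stripped and reprobed for β-actin as loading control.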

HUVECs expressing GFP = experiment: Endothelial cell shape change assay; assay type: cell-based, human; conditions: 30 min after drug addition
Method in brief: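 GFP-expressing HUVECs were grown in EGM-2 with endothelial cell growth supplement and seeded on collagen-coated slides 1 day before assay. Morphology and GFP fluorescence were imaged by confocal microscopy before and at several times after test compound addition. The GFP-positive cell area was quantified by image analysis.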

[8] = test system: chick aortic vascular sprouts; experiment: Chick aortic ring assay; assay type: cell-based; conditions: 30 min incubation
Method in brief: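 Aortic arches from day 14 chick embryos were cut into cross-sectional slices and embedded in Matrigel with complete medium. Endothelial sprouts or channels formed over 24–48 h. Various concentrations of test compound were then added, and vascular channels were photographed before and 30 min after addition.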

SMILES: CCOc1cccc(-c2ncnn2-c2cc(OC)c(OC)c(OC)c2)c1 [Compound 4m]
- antiproliferative activity (in words) [1]: inactivity

SMILES: COc1cc(-n2ncnc2-c2ccc(Cl)cc2)cc(OC)c1OC [Compound 4d]
- antiproliferative activity (in words) [1]: did not yield active compounds

SMILES: COc1cc(-n2ncnc2-c2ccccc2)cc(OC)c1OC [Compound 4a]
- antiproliferative activity (in words) [1]: did not yield active compounds

SMILES: CCOc1ccc(-c2ncnn2-c2cc(OC)c(OC)c(OC)c2)cc1 [Compound 4l, 1-(3,4,5-Trimethoxyphenyl)-5-(4-ethoxyphenyl)-1H-1,2,4-triazole]
- G2/M cell population (HeLa cells): over 70%
- cell cycle effect in HeLa (HeLa cells): clear G2/M arrest pattern in a concentration-dependent manner
- cell cycle effect in Jurkat (Jurkat cells [2]): significant block in the G2/M phase
- induction of apoptosis (annexin-V positive cells) (Jurkat cells [3]): significant induction of apoptotic cells after 24 h
- mitochondrial transmembrane potential (JC-1) (Jurkat cells [4]): depolarization of the mitochondrial membrane potential
- ROS production (Jurkat cells [5]): induced the production of large amounts of ROS
- caspase-3 activation [6]: activation of caspase-3 in a time-dependent manner
- Bcl-2 expression [7]: decreased expression of Bcl-2
- PARP cleavage [7]: extensive formation of the typical 89 kDa fragment of PARP
- lowest concentration causing HUVEC retraction and membrane blebs (HUVECs expressing GFP): 0.5 µM
- effect on vascular sprouts from chick aortic ring [8]: disrupted formation of vascular sprouts

SMILES: COc1cc(-n2ncnc2-c2cccc([N+](=O)[O-])c2)cc(OC)c1OC [Compound 4r]
- antiproliferative activity (in words) [1]: did not yield active compounds

SMILES: CCOc1ccc(-c2ncnn2-c2cc(OC)c(OC)c(OC)c2)cc1Cl [Compound 4o, 5-(3-Chloro-4-ethoxyphenyl)-1-(3,4,5-trimethoxyphenyl)-1H-1,2,4-triazole]
- IC50 [1]: 3 to 20 nM
- G2/M cell population (HeLa cells): over 70%
- cell cycle effect in HeLa (HeLa cells): clear G2/M arrest pattern in a concentration-dependent manner
- cell cycle effect in Jurkat (Jurkat cells [2]): significant block in the G2/M phase
- induction of apoptosis (annexin-V positive cells) (Jurkat cells [3]): significant induction of apoptotic cells after 24 h
- mitochondrial transmembrane potential (JC-1) (Jurkat cells [4]): depolarization of the mitochondrial membrane potential
- ROS production (Jurkat cells [5]): induced the production of large amounts of ROS
- caspase-3 activation [6]: activation of caspase-3 in a time-dependent manner
- Bcl-2 expression [7]: decreased expression of Bcl-2
- PARP cleavage [7]: extensive formation of the typical 89 kDa fragment of PARP

SMILES: COc1ccc(/C=C\c2cc(OC)c(OC)c(OC)c2)cc1O [CA-4, combretastatin A-4, reference compound]
- IC50 [1]: 4 to 370 nM

SMILES: COc1cc(-n2ncnc2-c2ccc(Cl)c(Cl)c2)cc(OC)c1OC [Compound 4f]
- antiproliferative activity (in words) [1]: did not yield active compounds

SMILES: COc1cc(-n2ncnc2-c2ccc(F)cc2)cc(OC)c1OC [Compound 4b]
- antiproliferative activity (in words) [1]: did not yield active compounds

SMILES: COc1cc(-n2ncnc2-c2cccc(F)c2)cc(OC)c1OC [Compound 4c]
- antiproliferative activity (in words) [1]: did not yield active compounds

SMILES: COc1ccccc1-c1ncnn1-c1cc(OC)c(OC)c(OC)c1 [Compound 4j]
- antiproliferative activity (in words) [1]: dramatic drop of potency

SMILES: COc1cccc(-c2ncnn2-c2cc(OC)c(OC)c(OC)c2)c1 [Compound 4i]
- antiproliferative activity (in words) [1]: dramatic drop of potency; also recorded: inactivity
